SMILES strings stand for the structures.

Cytotoxicity data for 97 compounds are collected here from ChEMBL document CHEMBL4513216, “Probing the Open Global Health Chemical Diversity Library for Multistage-Active Starting Points for Next-Generation Antimalarials” (ACS Infect Dis, 2020).

The series is described as follows: Toxicity liver stage against HepG2, at 10uM. More on the design: test concentration 10 uM, cell line HepG2-A16-CD81EGFP. In kind it is cell-based. The conditions noted are these: human, HepG2-A16-CD81EGFP cells; read-out: INHIBITION
The essentials:
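Uninfected HepG2-A16-CD81EGFP cells, 3 × 10^3 per well, 1536-well, plated on prespotted compound at 10 μM final, parasite-free screening media added to match infected plates; puromycin 10 μM positive, DMSO 0.5% negative; run in parallel with 48 h PbLuc assay at 37 °C, 5% CO2; viability by CellTiter-Glo luminescence, normalized to controls.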
Take `CCn1c(CN(C)C(=O)c2ccc(N(C)C)nc2)nc2ccccc21`: the cytotoxicity at 10 µM was 0.0894%.

For the compound `COCCN1CCC2(CCC(=O)N2Cc2csc(C)n2)CC1`, the cytotoxicity at 10 µM is 2.22%.

Take `CSCc1cccc(S(=O)(=O)NCCCn2ccnc2)c1`: the cytotoxicity at 10 µM came out at 4.51%.

In the case of `Cc1cc(C)n(CC(=O)N2CCC(NS(C)(=O)=O)CC2)n1`, the cytotoxicity at 10 µM was 3.18%.

In the case of `CCn1ccc(C(=O)Nc2ccc3c(c2)C(C)(C)C(=O)N3C)n1`, the cytotoxicity at 10 µM is 12.2%.

For the compound `CNc1cncc(C2CCCN2Cc2ccnc(C)n2)n1` (configuration not stated), the cytotoxicity at 10 µM was -11.4%.

Regarding `Cc1cc(N(C)C)nc(C2COCCN2Cc2csc(C)n2)n1` (configuration not stated), the cytotoxicity at 10 µM amounted to 1.75%.

As for `Cc1ccc(CN(C)C(=O)c2n[nH]c(N)c2-c2ccccc2)o1`, the cytotoxicity at 10 µM was -4.81%.

For the compound `COc1ccccc1C(=O)N1CCN(C(=O)CCCc2cn[nH]c2)CC1`, the cytotoxicity at 10 µM is 2.68%.

For the compound `CN(CC(=O)N1CCC(OCc2cccnc2)CC1)c1ccccc1`, the cytotoxicity at 10 µM amounted to 7.56%.

Regarding `CCn1nc(C)cc1C(=O)N1C[C@@H]2C[C@@H](c3nnc(C)[nH]3)O[C@@H]2C1`, the cytotoxicity at 10 µM is -1.87%.

Consider `Cc1ccc([C@@H]2CN(S(=O)(=O)c3cc(C)ccc3F)C[C@H]2N(C)C)cc1`, for which the cytotoxicity at 10 µM was -7.21%.

As to `CCOc1ccc(C(F)(F)F)cc1NCc1nc(C)c(C)o1`, the cytotoxicity at 10 µM was -45.3%.

Regarding `Cc1ccc(CN2CCC3(CCC3NC(=O)c3ccn(C)c3)CC2)s1` (configuration not stated), the cytotoxicity at 10 µM was -151%.

With `CCCS(=O)(=O)N1CCN(C(=O)CO)CC1`, the cytotoxicity at 10 µM is -1.96%.

As for `O=C(NC1CC1)[C@@H]1CCO[C@@H]2CCN(Cc3ccsc3)C[C@H]21`, the cytotoxicity at 10 µM was 4.4%.

As to `NC(=O)C1CN(C(=O)C2(c3ccc(F)cc3F)CCCC2)CCO1` (configuration not stated), the cytotoxicity at 10 µM is -5.92%.

For `Cn1nc(Cn2cccc2)c2c1CN(Cc1ccoc1)C2`, the cytotoxicity at 10 µM was 2.96%.

As for `O=C(CSc1ccc(F)cc1)NS(=O)(=O)c1ccc2c(c1)OCCO2`, the cytotoxicity at 10 µM was -29.1%.

As to `CCc1ccccc1OCCN1CC[C@@]2(O)CCNC[C@H]2C1`, the cytotoxicity at 10 µM was -160%.

As for `O=C(c1csc(-c2ccco2)n1)N(CC1CCOC1)C1CC1` (configuration not stated), the cytotoxicity at 10 µM is -2.72%.

As for `CCCn1nccc1NC(=O)CN1CCn2c(nnc2C2CC2)C1`, the cytotoxicity at 10 µM is -8%.

For the compound `CSCc1cccc(S(=O)(=O)NCc2cnn(C)c2C)c1`, the cytotoxicity at 10 µM came to 13.7%.

Regarding `CCc1noc(C2CCN(C(=O)CCn3nc(C)cc3C)CC2)n1`, the cytotoxicity at 10 µM was -9.52%.

Consider `CCN1C(=O)CCCC12CCCN(C(=O)c1ccsc1)C2` (configuration not stated), for which the cytotoxicity at 10 µM was -153%.

As to `O=C(NCCN1CCOCC1)c1ccn(-c2ccccc2F)n1`, the cytotoxicity at 10 µM was found to be 7.44%.

Consider `Cc1n[nH]cc1CNC(=O)CCCc1cccs1`, for which the cytotoxicity at 10 µM was -52.3%.

Turning to `Cc1cc(N2CCC(N(C)Cc3cc(=O)c(O)co3)CC2)nc(C)n1`, the cytotoxicity at 10 µM came out at 2.34%.

On to `CCN1CCN(c2ccc(NC(C)c3nc(C(C)C)no3)c(C)c2)CC1` (configuration not stated), for which the cytotoxicity at 10 µM is -10%.

Consider `CC(Oc1cccc(F)c1)C(=O)N(CC(N)=O)C1CCCC1` (configuration not stated), for which the cytotoxicity at 10 µM was -1.21%.

In the case of `N#Cc1ccc(CN2CCCC2Cn2cccn2)cc1` (configuration not stated), the cytotoxicity at 10 µM is -2.96%.

Consider `CC(C)N(CCNC(=O)c1ccc(S(=O)(=O)NC2CC2)cc1)C(C)C`, for which the cytotoxicity at 10 µM is -65.8%.

Consider `Cc1nc(CN[C@H]2CCCN(C(=O)OC(C)(C)C)C2)cs1`, for which the cytotoxicity at 10 µM stood at 0.577%.

Consider `Cc1noc(C)c1CN(Cc1ccccc1)C(C)CN1CCOCC1` (configuration not stated), for which the cytotoxicity at 10 µM was found to be 7.97%.

As to `c1cncc(-n2cnnc2CCCN2CCOCC2)c1`, the cytotoxicity at 10 µM was determined as 1.5%.

For the compound `CCc1nc(C2CCCN(C(=O)c3cnn(CC)c3)C2)no1` (configuration not stated), the cytotoxicity at 10 µM was found to be 4.16%.

In the case of `Cn1ccnc(Nc2ccc3c(c2)CCN3C(=O)c2cccnc2)c1=O`, the cytotoxicity at 10 µM was -55%.

Take `CNC(=O)C1(c2cnccn2)CCCN1C(=O)c1ccccc1OC` (configuration not stated): the cytotoxicity at 10 µM came out at 3.1%.

Consider `Cc1sc2ncc(-c3ccnc(NC4CCN(C)CC4)n3)c(=O)n2c1C`, for which the cytotoxicity at 10 µM is -7.75%.

On to `CCn1c(C)cc(-c2csc(Cn3ccc(=O)[nH]c3=O)n2)c1C`, for which the cytotoxicity at 10 µM was found to be 10.2%.

Regarding `Fc1ccc(OCCCN2CC(n3cccn3)C2)cc1`, the cytotoxicity at 10 µM was 2.16%.

For `CCCc1cc(NCCn2cccn2)n2nccc2n1`, the cytotoxicity at 10 µM was 0.988%.

Consider `CN(C)C(=O)N1CCN(Cc2ccc3occc3c2)[C@H]2CS(=O)(=O)C[C@H]21`, for which the cytotoxicity at 10 µM was -4.37%.

In the case of `CC(C)n1ncc2cc(NC(=O)N3CCSCC3)cnc21`, the cytotoxicity at 10 µM is -5.07%.

`Cc1ccn(CC(=O)NCCCOc2ccccc2F)c(=O)c1`: the cytotoxicity at 10 µM was -5.79%.

Take `c1cnnc(NCC2CN(CCn3cccn3)CCO2)c1` (configuration not stated): the cytotoxicity at 10 µM is 5.53%.

Consider `CCCNC(=O)Nc1cccc2c1CCN(S(C)(=O)=O)C2`, for which the cytotoxicity at 10 µM was -7.92%.

For `Cc1ncsc1CCn1ccnc1-c1cc2n(n1)CCCNC2`, the cytotoxicity at 10 µM was -0.434%.

Turning to `c1ccc2c(c1)CC(n1ccnc1-c1cc3n(n1)CCCNC3)CO2` (configuration not stated), the cytotoxicity at 10 µM is -8.26%.

Take `CC(=O)N1CCN(C(=O)c2ccc(-c3cccc(C)c3)[nH]c2=O)CC1`: the cytotoxicity at 10 µM was 3.64%.

As to `CS(=O)(=O)N1CCCN(c2nccn3cnnc23)CC1`, the cytotoxicity at 10 µM is -8.85%.

As for `O=C(NCc1ccc(-n2cncn2)nc1)c1cc(Cl)c2c(c1)OCCO2`, the cytotoxicity at 10 µM is -16.5%.

Regarding `CCc1ccc(O)c(C(=O)N2CCCN(CC(=O)N(CC)CC)CC2)c1`, the cytotoxicity at 10 µM was determined as 6.62%.

As for `COc1ccc(C(C)N2CCC(C(=O)NC3CC3)CC2)cc1Cl` (configuration not stated), the cytotoxicity at 10 µM was -50.6%.

Turning to `CCc1[nH]nc(NC(=O)c2cc[nH]n2)c1C`, the cytotoxicity at 10 µM is -3.98%.

Regarding `c1cncc(CN2CCCCC2c2ccc(Nc3cnccn3)nc2)c1` (configuration not stated), the cytotoxicity at 10 µM stood at 4.41%.

For the compound `CNC(=O)C1Cn2ccnc2C2(CCN(Cc3cccs3)CC2)O1` (configuration not stated), the cytotoxicity at 10 µM is -70.6%.

Regarding `CN1CCC2(CCCN(c3nccc(C(F)(F)F)n3)C2)CC1`, the cytotoxicity at 10 µM is 4.14%.

As for `Cc1ccc(-n2c(COCC(=O)O)nc3c(C)cccc32)nc1`, the cytotoxicity at 10 µM came to 2.43%.

As for `CCn1nc(C)c(S(=O)(=O)N(C)c2ccc(Cl)cn2)c1C`, the cytotoxicity at 10 µM was -2.13%.

Consider `CC(C(=O)NCC1(c2c(F)cccc2F)CCCC1)S(C)(=O)=O` (configuration not stated), for which the cytotoxicity at 10 µM was found to be 8.14%.

For `NC(=O)c1ccnc(N2CCCC(CO)(Cc3ccc(F)cc3)C2)c1` (configuration not stated), the cytotoxicity at 10 µM was found to be 14.1%.

`CCN(Cc1cnn(CC)c1)Cc1c(Cl)cncc1Cl`: the cytotoxicity at 10 µM is -2.65%.

As for `Cc1cccc(C(=O)N2CCCC(c3noc(C)n3)C2)n1` (configuration not stated), the cytotoxicity at 10 µM was -19.9%.

Turning to `N#Cc1ccc(C(=O)N2CCOC[C@H](Oc3cnccn3)C2)cc1`, the cytotoxicity at 10 µM amounted to 5.88%.

Regarding `Fc1ccc(-c2nnc(CN3CCCC3Cn3cccn3)o2)cc1` (configuration not stated), the cytotoxicity at 10 µM was -5.65%.

In the case of `Cn1cnc2cc(C(=O)NS(=O)(=O)CC3CCCC3)ccc21`, the cytotoxicity at 10 µM is -3.2%.

For `CCC(CO)N(Cc1ccccn1)C(=O)c1ccc(C)c(Cl)c1` (configuration not stated), the cytotoxicity at 10 µM was -0.054%.

Take `CC(NCc1cc2cc(F)ccc2o1)c1nnc2n1CCCC2` (configuration not stated): the cytotoxicity at 10 µM was -7.93%.

Regarding `CCn1nc(C)c2nc(C(C)C)nc(N3CCCCC3)c21`, the cytotoxicity at 10 µM was -7.67%.

As for `Cc1ccc(F)c(S(=O)(=O)Nc2cn(C)cc(Br)c2=O)c1`, the cytotoxicity at 10 µM is -7.73%.

Turning to `N#Cc1ccc(NCCCN2C(=O)COc3ccccc32)nc1`, the cytotoxicity at 10 µM stood at 11%.

Turning to `Clc1cccnc1OC1CCNCC1`, the cytotoxicity at 10 µM is -10.9%.

In the case of `Cc1ccc(N2CCCC(NCc3cccc4c3OCO4)C2)nn1` (configuration not stated), the cytotoxicity at 10 µM is -16.4%.

As to `Cc1cc(OC(F)F)c(C(=O)N2CCC(CN(C)C)CC2)s1`, the cytotoxicity at 10 µM stood at 6.04%.

As to `O=C(CN1CCC(OCC2CCCO2)CC1)NCC(F)(F)F` (configuration not stated), the cytotoxicity at 10 µM is -1.2%.

Turning to `Cn1cnc2c(-c3cccnc3)nc(C3CCN(S(C)(=O)=O)CC3)cc21`, the cytotoxicity at 10 µM was -118%.

With `Cc1cnc(N2CCC3(CC2)CC(NC(=O)N(C)C)CO3)nc1` (configuration not stated), the cytotoxicity at 10 µM was 6.31%.

`Cc1cc(N2CCC(N(C)C(=O)c3ccccc3F)CC2)nc(C)n1`: the cytotoxicity at 10 µM turned out to be 25.5%.

Regarding `C[C@H]1CN(C(=O)c2ccc[nH]2)C[C@@]12CCN(c1ccsc1)C2=O`, the cytotoxicity at 10 µM was -77.4%.

For the compound `CC(=O)N[C@@H]1CN(C(=O)c2cccc(C)c2)C[C@H]1O`, the cytotoxicity at 10 µM is -2.48%.

In the case of `COCC(C)NC(=O)CSc1ccc(F)c(Cl)c1` (configuration not stated), the cytotoxicity at 10 µM was -48%.

As to `CC(C)c1cc(CNC(=O)NCc2cccc(N3CC=CC3)c2)on1`, the cytotoxicity at 10 µM was found to be 9.99%.

As for `COc1ccccc1-c1cc(NC(=O)CC2CCS(=O)(=O)C2)[nH]n1` (configuration not stated), the cytotoxicity at 10 µM was -113%.

In the case of `c1ccc(CCc2n[nH]c(C3CCC3)n2)cc1`, the cytotoxicity at 10 µM is -3.58%.

As to `O=c1n(CCSCCOc2ccc(Br)cc2)nc2ccccn12`, the cytotoxicity at 10 µM came to 10%.

`O=C1CSC(c2ccc(O)cc2)c2sccc2N1` (configuration not stated): the cytotoxicity at 10 µM came out at 5.31%.

As for `CCCN1CCCn2nc(CNC(=O)CC(C)n3ccnc3C)cc2C1` (configuration not stated), the cytotoxicity at 10 µM is -9.4%.

As to `Cc1cnc2c(c1NCc1ccc3c(c1)OCO3)c(=O)n(C)c(=O)n2C`, the cytotoxicity at 10 µM was 16.7%.

On to `CCCN1CCN(C(=O)c2ccc(Cn3cc(Br)cn3)cc2)CC1`, for which the cytotoxicity at 10 µM is -6.11%.

Consider `CC(C)CN1CCC(c2nc3ccc(NC(C)C)cn3n2)CC1`, for which the cytotoxicity at 10 µM was found to be 1.13%.

Consider `COc1cccc(C(=O)NS(=O)(=O)c2cccc(C#N)c2)c1`, for which the cytotoxicity at 10 µM is -6.12%.

Turning to `Cc1ccccc1SCC(=O)NC1CCC(O)CC1` (configuration not stated), the cytotoxicity at 10 µM is 9.58%.

As to `CC(C)Oc1nnc(SCC(=O)NCC(=O)N2CCCC2)s1`, the cytotoxicity at 10 µM was 1.38%.

Regarding `Cc1cc(NC(=O)Cn2cnc(-c3cccs3)cc2=O)no1`, the cytotoxicity at 10 µM was -0.243%.

Consider `O=C(NCC(O)c1ccoc1)Nc1cccs1` (configuration not stated), for which the cytotoxicity at 10 µM is -11.1%.

Take `Cn1cc(CN2CCc3c(CNC(=O)C4CC4)cncc3C2)cn1`: the cytotoxicity at 10 µM was -5.43%.
